The values that follow come from ChEMBL document CHEMBL1153389, “Identification of novel antibacterial peptides by chemoinformatics and machine learning” (2009).

The test has as its system Pseudomonas aeruginosa. Nature of the test: Antimicrobial activity against Pseudomonas aeruginosa H1001 expressing luciferase gene assessed as ratio antimicrobial IC50 for drug to Bac2A peptide by luminescence assay. The format is functional. In a few lines: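 Peptides are made by SPOT synthesis on cellulose, cleaved, and the spots placed in plate wells. Overnight P. aeruginosa H1001 (fliC::luxCDABE) is diluted 1:500 in 100 mM Tris-HCl pH 7.3 with 20 mM glucose and added to the wells. After 30 min, serial dilutions (8 rows) are made. Luminescence is read at 4 h. IC50 is taken from a sigmoid fit and expressed relative to Bac2A run in the same series.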
Consider H-ILRVISKRR-OH, for which the “Ratio IC50” value is reported as 25.

Take H-RKRWLWRWW-OH: the “Ratio IC50” value is 0.25.

Consider H-RWIGVIIKY-OH, for which the “Ratio IC50” value is 2.24.

For the substance H-RVFVKIRMK-OH, the “Ratio IC50” value is recorded as 0.72.

H-RKWRWRWLK-OH: the “Ratio IC50” value is recorded as 0.31.

With H-KNRGRWFSH-OH, the “Ratio IC50” value stood at 9.79.

Consider H-RKIWWWRIR-OH, for which the “Ratio IC50” value is reported as 0.59.

For H-IRMWVKRWR-OH, the “Ratio IC50” value is given as 0.61.

Regarding H-RWRIKFKRW-OH, the “Ratio IC50” value is on record as 0.26.

On to H-WGRGGWTNR-OH, for which the “Ratio IC50” value was found to be 25.

For H-VLVKKRRRR-OH, the “Ratio IC50” value is 12.48.

In the case of H-GGRGTRWHG-OH, the “Ratio IC50” value came to 8.6.

Take H-RWWRKWWIR-OH: the “Ratio IC50” value is on record as 0.24.

For H-WGKRRGWNT-OH, the “Ratio IC50” value is 7.91.

As to H-RWFRWWKRW-OH, the “Ratio IC50” value amounted to 0.26.

For the substance H-GGIRRLRWY-OH, the “Ratio IC50” value amounted to 1.16.

Consider H-KRWLTWRFR-OH, for which the “Ratio IC50” value came out at 0.54.

Take H-INRKRRLRW-OH: the “Ratio IC50” value is given as 4.25.

Consider H-RWKMWWRWV-OH, for which the “Ratio IC50” value is 0.24.

Take H-RQNGVWRVF-OH: the “Ratio IC50” value was 8.26.

Turning to H-WHYRSQVGR-OH, the “Ratio IC50” value was found to be 6.65.

As for H-RWWRWRKWW-OH, the “Ratio IC50” value is 0.28.

In the case of H-GRMRLWNGR-OH, the “Ratio IC50” value is on record as 7.91.

Turning to H-ASKRVGVRN-OH, the “Ratio IC50” value is 8.17.

With H-HYKFQRWIK-OH, the “Ratio IC50” value is listed as 2.79.

Take H-RNKFGGNWR-OH: the “Ratio IC50” value was found to be 25.

As to H-RVKTWRVRT-OH, the “Ratio IC50” value was found to be 5.66.

On to H-RVRWWKKRW-OH, for which the “Ratio IC50” value was found to be 0.27.

Turning to H-RWYRKRWSW-OH, the “Ratio IC50” value is given as 0.7.

For H-IWKRWWRRW-OH, the “Ratio IC50” value amounted to 0.24.

With H-IKRVKRRKR-OH, the “Ratio IC50” value was found to be 2.93.

As to H-RSGKKRWRR-OH, the “Ratio IC50” value amounted to 6.5.

As to H-FVWQKGTNR-OH, the “Ratio IC50” value is on record as 11.3.

With H-WHGVRWWKW-OH, the “Ratio IC50” value was 2.5.

As to H-SSGVRWSWR-OH, the “Ratio IC50” value was determined as 8.16.

On to H-WVRFVYRYW-OH, for which the “Ratio IC50” value amounted to 2.15.

Consider H-MINRVRLRW-OH, for which the “Ratio IC50” value worked out at 2.77.

For H-RHWKTWWKR-OH, the “Ratio IC50” value turned out to be 0.95.

As to H-HGVWGNRKR-OH, the “Ratio IC50” value is 7.95.
